According to PubChem BioAssay:
Unmarked numbers belong to inactive results. Results filed as inconclusive are left out. The source made the active and inactive calls.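 How the source made its calls, unless noted: active means inhibition over a set limit, the all-compound mean plus 3 SD, in both replicate runs; inconclusive means over that limit in just one replicate run; inactive means at or under that limit in both runs.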

Experiments:
[1] = S. cerevisiae growth inhibition in permissive medium (OD615), pilot counter-assay for S. cerevisiae lifespan shortening project, permissive growth control (AID 705;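 active means growth inhibition above 25% in both replicates, a cutoff set 3 SD above the mean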); conditions: OD615, 24 h, at 10 µM, hits give high values
How it was run: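 assay system = Saccharomyces cerevisiae strain carrying genetically modified DeaD replicative-lifespan system | technique = absorbance (optical density) at 615 nm | buffer or medium = permissive raffinose/galactose medium | timing = cells pre-grown 4 h, then 24 h compound exposure, 30 °C humidified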

[2] = S. cerevisiae growth inhibition in restrictive medium, OD615, pilot screen, restrictive growth control, yeast lifespan reduction project (AID 706;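 active means growth inhibition above a set limit, 3 SD over mean compound inhibition, in both replicates, cut at about 43% in these data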;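 further: modified DeaD lifespan yeast strain shifted to restrictive glucose medium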); conditions: OD615, 48 h, at 10 µM, hits give high values
How it was run: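 System: modified S. cerevisiae. Buffer or medium: CSMM-D glucose medium. Incubation: 4 h pre-growth plus 48 h compound exposure, 30 °C. Detection: absorbance (optical density) measured at 615 nm.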

[3] = doxorubicin toxicity protection in MRP-1 cells – H69AR cells, CellTiter-Glo, duplicate, MRP-1 activator project, pilot screen (AID 807;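 active means viability increase at or above a cutoff of the median across tested compounds plus 3 SD, cut at about 8.5% in these data, passing the limit was not always enough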;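 further: compound pretreatment 18-22 h then 72 h combined with doxorubicin; 0% = doxorubicin alone and 100% = vehicle without doxorubicin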); conditions: H69AR viability with doxorubicin, CellTiter-Glo luminescence; at 10 µM; hits give high values
[4] = viability of HCT116 without oncogenic beta-catenin – human colon tumor cells, pilot screen (AID 823;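 active means cell viability at or below a set limit in both duplicate runs, the limit being the all-compound median minus 4 SD, cut at about 23% in these data, passing the limit was not always enough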;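 further: 0% = wells killed by 20 µM Hyamine and 100% = untreated DMSO cell wells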); conditions: HCT116 beta-catenin knockout viability, CellTiter-Glo, 60 h; at 10 µM; hits give low values
[5] = viability of PTEN-null HCT116 cells – cell-based, HCT116 clonal line, CellTiter-Glo, pilot screen (AID 824;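 active means viability at or below 27.92% in each of two runs, the all-compound median minus 4 SD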;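 further: 0% = 20 µM Hyamine control and 100% = vehicle cell control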); conditions: HCT116 PTEN-deleted viability, 60 h, at 10 µM, hits give low values
[6] = RAM pathway blockade in budding yeast – dse1pr::URA3 reporter, 5-FOA selection, pilot screen (AID 869);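 further: 0% = DMSO wells with no growth and 100% = 10 µM 1-NA-PP1 with full growth; RAM network block rescues cells from 5-FOA so hits raise OD615 growth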; conditions: S. cerevisiae dse1pr::URA3 5-FOA growth, OD615, 2 d; at 10 µM; hits give high values; strain carries analog-sensitive mutant Cbk1 kinase
[7] = RAM signaling pathway blockade in yeast – S. cerevisiae, Pdr1DBD-CYC8 efflux-inhibited sensitized strain, primary screen (AID 1298;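 active means RAM network inhibition above 8.4% in each of two replicates, 3 SD over the compound average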;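 further: 0% = DMSO untreated cells without growth and 100% = 10 µM 1-NA-PP1 full growth; higher means more yeast growth rescued from 5-FOA killing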); conditions: S. cerevisiae cbk1-as DSE1-URA3 strain, 5-FOA growth OD615, 2 d; at 50 µM; hits give high values

Structure (SMILES) | growth inhibition [1] [%] | growth inhibition [2] [%] | viability increase [3] [%] | viability [4] | viability [5] | inhibition [6] [%] | RAM network inhibition [7] [%]
Cc1c(N=c2c(=O)c3ccccc3c2=O)c(=O)n(-c2ccccc2)n1C | -15.7 | -8.74 | -4.43 | 95.2% | 95.3% | 4.17 | 3.66
CS(=O)(=O)Nc1ccccc1Oc1ccccc1 | -4.92 | 2.56 | -0.66 | 97.5% | 92.8% | -0.23 | -0.46
Cc1ccccc1CN1CCN(CC(=O)NCc2ccccn2)C1=O | 4.21 | 10.8 | 1.17 | 106% | 108% | -0.32 | 1.55
COc1ccc(C/C(O)=C(\C#N)c2nc3ccccc3[nH]2)cc1OC | -4.85 | 0.74 | -1.93 | 90.7% | 87.7% | 0.175 | 3.13
C/C(=C1\SC(N2CCOCC2)=NC1=O)c1ccccc1 | -19.6 | -10.6 | -2.49 | 97% | 102% | 0.76 | 1.09
CCOc1ccc(Nc2cc(C)nc3nc(C)nn23)cc1 | -10.9 | 5.96 | -3.11 | 110% | 93.9% | 0.67 | 2.62
COc1ccc(N=C(N(C)C)P(=O)(N(C)C)N(C)C)cc1 | -5.46 | 0.105 | -1.44 | 103% | 98.4% | 0.22 | 6.63
CCOc1ccc(C2CC(c3ccc(F)cc3)Nc3nc(N)nn32)cc1 (configuration not stated) | 4.3 | 6.27 | 2.97 | 105% | 101% | 0.7 | 0.88
Cc1nc2ccccc2c2oc(C(=O)N3CCc4ccccc43)cc12 | -11.5 | -16.6 | -0.71 | 95.5% | 89.1% | 0.625 | -0.73
O=C1CN(C(=O)c2ccc(Br)o2)C(c2ccccc2)c2cc(Br)ccc2N1 (configuration not stated) | -9.54 | -12.8 | -8.1 | 58.3% | 55.6% | 4.09 | 6.05
COc1ccc(C2C=C(c3ccccc3)Nc3nnnn32)cc1 (configuration not stated) | -5.09 | 5.53 | 0.19 | 95.3% | 90.3% | 0.855 | 5.93
CC(C)(C)N1C(=O)c2ccc(C(=O)Nc3nccs3)cc2C1=O | -7.12 | -7.02 | -0.27 | 106% | 103% | 0.64 | 0.63
O=S(=O)(NCCSc1nnc(-c2ccco2)n1-c1ccccc1)c1ccccc1 | -14.1 | -19.2 | -3.53 | 83.9% | 87.1% | 1.52 | 6.44
Cn1c(NC(=O)c2cc(Br)ccc2Cl)cc(=O)n(C)c1=O | 5.54 | -8.75 | -3.46 | 96.8% | 90.7% | 1.64 | 1.23
N#CC1=C(SCC(=O)Nc2ccccc2)NC(=O)CC1c1ccc(O)cc1 (configuration not stated) | -15.2 | -10.5 | -2.43 | 91.4% | 86.5% | 1.42 | -0.69
Cc1nnc(NC(=O)c2oc3cc(C)c(C)cc3c2C)s1 | -3.77 | -4.99 | -0.05 | 105% | 99.8% | 1.64 | 5.7
COc1cccc(OC)c1C(=O)Nc1ccc2c(c1)OCCO2 | -8.21 | 0.395 | -0.21 | 99.8% | 95.9% | 1.23 | 0.51
Nc1cccc(C(=O)Nc2ccc(N)cc2Cl)c1 | -18.5 | -7.93 | -0.9 | 103% | 106% | 2.42 | 2.91

Structure (SMILES) | growth inhibition [1] [%] | growth inhibition [2] [%] | viability increase [3] [%] | viability [4] | viability [5] | inhibition [6] [%] | RAM network inhibition [7] [%]
CCC(C)(c1ccc(C(=O)OC)s1)c1ccc(C(=O)OC)s1 | -5.53 | -2.49 | 1.15 | 73.3% | 76.8% | 0.63 | 1.02
O=C(c1cc(-c2ccc(O)cc2)on1)N1CCc2ccccc2C1 | -16.4 | 15.6 | -4.4 | 93% | 91.1% | 0.875 | -2.87
COc1ccc(S(=O)(=O)Cc2ccc(C(=O)N3CCN(c4cc(Cl)ccc4C)CC3)o2)cc1 | -4.16 | -10.7 | -2.31 | 76.8% | 67% | 2.08 | 3.33
CSc1nnc(Cn2c(=O)sc3ccccc32)n1CCc1ccccc1 | 3.19 | 9.71 | -1.75 | 92.2% | 83.3% | 2.35 | 6.93
CCCCNC(=O)c1cc(-c2ccc(OC)c(OC)c2)on1 | 0.455 | 5.25 | 2.07 | 104% | 96.9% | -0.37 | -0.26
CCc1ccc(NC(=O)CSc2nnc(Cn3c(=O)sc4ccccc43)n2C)cc1 | -4.66 | -25.2 | -1.98 | 104% | 97.6% | 2.96 | 8.29
O=C(NCc1cccnc1)NC1(c2ccccc2)CC1 | -2.17 | -17.7 | 0.15 | 106% | 100% | 0.49 | 0.4
COC(=O)c1ccc2c(c1)N(Cc1cc(C)ccc1C)C(=O)c1ccccc1S2=O (configuration not stated) | -0.815 | -2.77 | -2.53 | 96.8% | 91.9% | 0.92 | 3.53
CC(=O)c1ccc(OCC(O)CN2C(C)CCCC2C)cc1 (configuration not stated) | -1.28 | -5.97 | -0.1 | 97.8% | 98.1% | 0.78 | 1.46
Cc1nn(C)c(C)c1N=Cc1c(O)ccc2ccccc12 | -25.2 | -28.4 | -1.72 | 105% | 92.1% | -0.015 | -0.32
Cc1c(NC(=O)Oc2ccccc2)sc(=S)n1C | 14.5 | 34.4 | -3.22 | 102% | 98.2% | 1.32 | 0.99
O=C(c1ccccc1)C(Sc1ncn[nH]1)c1ccccc1 (configuration not stated) | -8.75 | 0.305 | 5.4 | 92.5% | 85.7% | 1.1 | 2.92
Cc1cccc(NC(=O)c2ccccc2Br)n1 | 4.2 | 24 | -3.61 | 103% | 94% | 0.97 | 2.02
CC1CCN(c2nc3c(c(=O)[nH]c(=O)n3C)n2Cc2ccccc2Cl)CC1 | -10.2 | -20.9 | -6.47 | 87.6% | 72% | 2.75 | 9.67
COc1cccc(-c2nnc3n2N=C(C(C)(C)C)CS3)c1 | -5.97 | -16.3 | -4.18 | 5.81% (active) | 5.52% (active) | 0.79 | 2.49
CC(=O)C(C)Oc1ccc2c3c(c(=O)oc2c1)CCCC3 (configuration not stated) | -6.26 | 9.38 | 0.37 | 93% | 91.1% | 2.3 | 0.72
CN1CCCN(Cc2ccccc2C(F)(F)F)CC1 | 1.78 | 1.52 | -1.78 | 97.6% | 98.1% | 1.25 | 1.53
CCN(CCNS(=O)(=O)c1ccc2[nH]c(=O)sc2c1)c1ccccc1 | 0.725 | 13 | -1.31 | 99% | 87.6% | 0.01 | 2.83
